# The sample as a whole holds a higher share of hits than the screen did.
# Mdm2 ligase inh: MDM2-luciferase reporter signal enhancers, primary screen, MDM2 E3 ligase inhibitor project, cell-based, luminescence, 1536-well. cell-based MDM2 ubiquitination luciferase reporter, 2 h; 0 = plate control, 100 = twice control, blank-subtracted. signal enhancement, % at 5 µM. 0.11% of 210,000 active. AID 1230, 2008;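 active = signal enhancement of 30% or more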;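 also: luminescence tracks abundance of the self-degrading MDM2-luciferase fusion protein; higher signal means inhibition of MDM2 E3 ligase activity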
#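 Test system: mammalian cells stably expressing self-ubiquitinating, self-degrading MDM2 E3–luciferase fusion; Amount: 2000 cells in each well; Medium: DMEM; Schedule: 4 h settle plus 2 h compound, 37 °C; Technique: SteadyLite luciferase luminescence after 15 min room-temperature reagent incubation; Benchmarks: plate control and blank wells.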
# S1P4 ag: S1P4 receptor agonists, primary screen, cell-based. S1P4-expressing cell line, agonist reporter assay. activation, % at 4.98 µM. 0.35% of 220,000 active; in the data active = activation above about 11%;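 also: 0% = DMSO vehicle and 100% = reference agonist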
# Target sequence (O95977 whole entry, looked up): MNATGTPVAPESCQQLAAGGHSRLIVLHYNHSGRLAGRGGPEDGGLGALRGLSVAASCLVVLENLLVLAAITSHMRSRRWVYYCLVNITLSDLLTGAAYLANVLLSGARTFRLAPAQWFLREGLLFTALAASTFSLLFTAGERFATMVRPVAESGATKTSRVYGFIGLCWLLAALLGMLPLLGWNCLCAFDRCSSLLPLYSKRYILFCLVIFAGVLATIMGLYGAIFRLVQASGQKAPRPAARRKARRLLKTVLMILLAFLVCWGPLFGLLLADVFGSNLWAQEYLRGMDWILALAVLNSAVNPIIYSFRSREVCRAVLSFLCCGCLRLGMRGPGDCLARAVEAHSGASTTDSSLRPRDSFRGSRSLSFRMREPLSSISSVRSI
# S1P4 antagonist: S1P4 receptor antagonists, primary screen, cell-based; Sphingosine 1-phosphate receptor 4 (Homo sapiens), O95977; S1P4-expressing cells, antagonist mode, reporter read-out; inhibition, % at 4.98 µM; 0.26% of 220,000 active; in the data active = inhibition above about 29%;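 also: 0% = wells stimulated with agonist and 100% = vehicle wells without agonist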
# S1P3 antag: S1P3 receptor antagonists, primary screen, cell-based | Sphingosine 1-phosphate receptor 3 (Homo sapiens), Q99500 | CHO S1P3 NFAT-BLA reporter, FRET fluorescence, antagonist mode | inhibition, % at 4.98 µM | 0.27% of 170,000 active | AID 485, 2006;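 active = inhibition above the plate cutoff, the mean inhibition of test wells on that plate plus 3 SD, cut at about 28% in these data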;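 also: cells challenged with S1P at its EC80 of 0.8 µM; blue over green emission ratio from cleaved BLA substrate after 4 h stimulation; 0% = S1P-stimulated wells and 100% = unstimulated DMSO-only wells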
# Lmaj promast: Leishmania major promastigote growth inhibition, primary screen. Leishmania major promastigotes, resazurin fluorescence viability. inhibition, % at 10 µM. 9% of 200,000 active. AID 1063, 2008; in the data active = inhibition above about 50%;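 also: promastigotes grown with compound for 44 hours at 28 °C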
# An asterisk follows results filed as active; x = not tested or not shown.
SMILES,Mdm2 ligase inh,S1P4 ag,S1P4 antagonist,S1P3 antag,Lmaj promast
C/C(=N\N1CCN(c2ccccc2)CC1)c1ccncc1,-15,1,-4,6,-5
CCN1CCN(c2cc(C)c3cc(NC(=O)c4ccccc4F)ccc3n2)CC1,-13,-1,-4,x,51*
COc1c(C)cc(C(=O)C2CCCN(Cc3ccc(Oc4ncccn4)cc3)C2)cc1C (stereo unspecified),-18,-2,-17,11,82*
Cc1ccc(S(=O)(=O)[N-]c2nc3ccccc3nc2-n2cc[n+](CCC(C)C)c2)cc1,-10,1,-2,x,99*
Cc1nn(CCc2nc(-c3ccco3)cs2)c2[nH]c(=O)cc(C(F)(F)F)c12,-15,1,-10,16,-12
CC1=CC2=NC(=O)/C(=C\c3ccc(OC(=O)c4ccco4)cc3)C(=N)N2O1,-8,2,1,7,-5
Cc1ccc(OCCn2c(C3CC(=O)N(Cc4ccccc4)C3)nc3ccccc32)cc1 (stereo unspecified),-11,1,-11,x,92*
O=C(NCCc1cccs1)C12CN(Cc3ccccc3)CC1C(c1cccc([N+](=O)[O-])c1)=NO2 (stereo unspecified),2,0,-18,x,12
CC(Cl)C(=O)c1ccc2c(c1)CCN2C(=O)C1CC1 (stereo unspecified),-27,2,-8,-5,96*
Cc1cccc(N2C(=N)SCC2=O)c1C,1,1,-14,4,54*
Cc1cc(C)n2nc(C(=O)Nc3nccs3)nc2n1,-3,-1,4,x,5
CCOC(=O)c1ccc(S(=O)(=O)n2c(CN3CCCCC3)nc3ccccc32)cc1,2,2,-17,16,52*
Cn1cc(-c2cc(C(=O)O)on2)cn1,x,2,-12,-14,x
CCN(CC)S(=O)(=O)c1cccc(C(=O)Nc2cccc(C)c2)c1,-18,3,-6,x,62*
COc1ccc(N(C(=O)CCC(=O)Nc2cc(C)on2)C(C(=O)NC2CCCC2)c2ccco2)cc1 (stereo unspecified),-7,0,-14,-23,20
Cc1ccc(NC(=O)CN2C(=O)NC(Cc3c[nH]c4ccccc34)C2=O)cc1S(=O)(=O)N1CCCCC1 (stereo unspecified),-6,0,10,-8,-7
COC(=O)C(CCSC)NC(=O)C12CC3CC(CC(C3)C1)C2 (stereo unspecified),-7,-2,1,x,95*
Cc1ccc(S(=O)(=O)/N=C2\SC(CC(=O)Nc3ccc(F)cc3)C(=O)N2c2ccccc2)cc1 (stereo unspecified),-23,2,-22,4,63*
COCCOCCn1c(CCCO)nc2ccccc21,-12,1,-2,-1,-4
COc1ccccc1-c1nc2n(n1)C(c1cccs1)C(C(=O)Nc1cccnc1)=C(C)N2 (stereo unspecified),-6,-2,3,-18,99*
CN(C)c1ccc(N=C/C=C2/N(C)c3ccccc3C2(C)C)cc1,-16,0,-11,-20,90*
Cn1c(CN2CCCCC2)nc2cc(NC(=O)c3cccc(Br)c3)ccc21,-22,-4,1,x,98*
CC(C(=O)NC1CCCC1)N1CCN(Cc2ccccc2)CC1 (stereo unspecified),-11,-1,3,10,73*
CCOc1ccc(NC(=O)c2ccc(NC(=O)c3ccc(CN4CCOCC4)cc3)cc2)cc1,x,0,-3,-2,x
COc1ccc(NS(=O)(=O)c2cc(NC(=O)CNC(=O)c3cccc(OC)c3)ccc2C)cc1,11,1,-25,-1,61*
SMILES,Mdm2 ligase inh,S1P4 ag,S1P4 antagonist,S1P3 antag,Lmaj promast
CC(C)C(OC(=O)c1cccs1)C(=O)NCc1ccco1 (stereo unspecified),0,-1,-4,-22,2
O=S(=O)(NC1CC1)c1ccc(S(=O)(=O)N2CCCc3ccccc32)cc1,-4,2,-11,-4,95*
COc1ccccc1N1CCN(S(=O)(=O)c2cnc[nH]2)CC1,-10,-2,-6,-2,-8
O=C(c1ccc(Cl)cc1)C(Cn1cncn1)C(Sc1ccccc1)c1ccccc1 (stereo unspecified),-16,0,-9,x,92*
Cc1ccc(S(=O)(=O)N2CCC(C(=O)N3CCN(Cc4ccccc4)CC3)CC2)cc1,-7,1,-10,-4,-5
O=C(COc1ccccc1)Nc1ccccc1N1CCN(c2ccc(F)cc2)CC1,-4,2,-7,4,0
O=c1oc2ccccc2cc1-c1nc2ccccc2o1,-20,2,1,x,4
C=CCc1ccccc1OCC(=O)N/N=C/c1ccc(OC(C)=O)cc1OC(C)=O,12,1,-13,20,98*
CCC(C)(c1nnnn1-c1c(C)cccc1C)N(N=O)c1cccc(C(F)(F)F)c1 (stereo unspecified),-12,-3,4,15,100*
O=C(Nc1cccc(S(=O)(=O)N2CCOCC2)c1)c1cnccn1,-8,2,0,-13,24
O=C(Nc1ccccc1)c1ccc(N2CCN(c3ccccc3)CC2)c(S(=O)(=O)N2CCOCC2)c1,-9,0,-1,x,89*
Cc1ccc(C(=O)C(C)Oc2cccc(NC(=O)c3ccco3)c2)cc1 (stereo unspecified),-3,0,12,x,97*
CCOC(=O)C(=O)NNc1cccc(C)c1C,-11,0,-11,2,-7
CCCn1c(=O)c2ccccc2n2c(SCc3cc(=O)oc4ccc5ccccc5c34)nnc12,5,1,-14,1,62*
CCCc1cc2c(OC(=O)CC)c(-c3ccc(C(=O)OCC)o3)c(=O)oc2cc1OC,-10,-1,-9,-10,-5
CC1Cc2ccccc2N1C(=O)CN1CCC(C(N)=O)CC1 (stereo unspecified),-13,-1,-3,-14,-4
C/C(=N/NC(=O)CNC(=O)c1ccccn1)c1ccccc1,0,2,-27,-20,-3
CC1=C(NCCc2ccccc2)CCC1=O,-10,1,-9,-45,64*
CCOc1ccc(NC(=O)c2ccncc2)cc1,-1,2,-7,-12,-2
CCn1nc(C(=O)OC(C(=O)c2c[nH]c3ccccc23)c2ccccc2)c2ccccc2c1=O (stereo unspecified),x,-1,10,x,100*
Cc1cc2c(cc(C(=O)NCCCN3CCOCC3)n2Cc2ccc(Cl)cc2)o1,-10,1,-10,-23,99*
COc1ccc(OC)c(N(CC(=O)Nc2ccccc2C(=O)NCc2ccco2)S(C)(=O)=O)c1,1,-1,-11,x,32
O=C(O)CCCNc1ccc([N+](=O)[O-])c(NCCCC(=O)O)n1,-5,-1,-2,-9,-5
COCCn1nnnc1C(C(C)C)N1CCCC(C)C1 (stereo unspecified),-6,-1,10,-8,-6
Cc1ccc(-c2c[n+]3c(n2-c2ccccc2)CCC3)cc1,-20,0,-3,-3,x
